# Experimental data pooled from the literature.
# Compare with care: the assays were run in different laboratories.
# RET: Proto-oncogene tyrosine-protein kinase receptor Ret (RET, Homo sapiens, UniProt P07949)
# RET M918T: Proto-oncogene tyrosine-protein kinase receptor Ret (RET, Homo sapiens, UniProt P07949, M918T)
# RET V804M: Proto-oncogene tyrosine-protein kinase receptor Ret (RET, Homo sapiens, UniProt P07949, V804M)
SMILES,target,test,setting,endpoint,value
C#Cc1n[nH]c2c(-c3cn(C(C)c4ccccn4)c(=O)[nH]c3=O)cc(F)cc12 (centres unmarked),RET,"enzyme activity, inhibitor",1 µM,inhibition,8.7%
N#CC1(c2ccccn2)CCN(Cc2cc(C(=O)O)c(=O)n3ccccc23)CC1,RET M918T,"cell-free assay, competition with immobilised ligand",1 µM,remaining binding,100%
COc1ncccc1-c1cnn2ccc(N3CCN(C(=O)OC(C)C)CC3)nc12,RET,"binding, competition with immobilised ligand",1 µM,remaining binding,100%
Nc1ncc(-c2nc(N3CCOCC3)nc(N3CCOCC3)n2)c(C(F)F)n1,"Proto-oncogene tyrosine-protein kinase receptor Ret (RET, Homo sapiens, UniProt P07949, V804L)","binding, competition with immobilised ligand",10 µM,remaining binding,88%
O=C1NC(=O)N(c2ccccc2)C(=O)C1=CNc1ccc2[nH]c(=O)[nH]c2c1,RET,"enzyme activity, inhibitor, radiometric",0.1 µM,remaining activity,107%
Cn1cncc1[C@@](O)(COc1ccc(C#N)cc1-c1ccc(OC(F)(F)F)cc1)c1ccc(C#N)cc1,RET M918T,"cell-free assay, competition with immobilised ligand",1 µM,remaining binding,98%
C#Cc1n[nH]c2c(-c3cn([C@@H](C)c4ccccc4)c(=O)[nH]c3=O)cc(F)cc12,RET V804M,"enzyme activity, inhibitor",0.1 µM,inhibition,2.3%
Cc1nn(C)cc1-c1nc2c(N3CCN(Cc4ccc(Cl)cc4)CC3)c(Cl)cnc2[nH]1,RET V804M,"binding, competition with immobilised ligand",1 µM,remaining binding,22%
Cn1cc(-c2cccc(N3CCc4c(sc5c4CC(C)(C)C5)C3=O)c2CO)cc(Nc2ccncn2)c1=O,RET,"enzyme activity, inhibitor",1 µM,inhibition,14%
O=C(Cn1cc(C=C2C(=O)NC(=O)NC2=O)c2ccccc21)Nc1ccccc1,RET,"enzyme activity, inhibitor, radiometric",0.1 µM,remaining activity,131%
O=c1[nH]c2ccccc2n1C1CCN(Cc2ccc(-c3[nH]c4cc5ncnc5cc4nc3-c3ccccc3)cc2)CC1,RET,cell-free assay,0.5 µM,remaining signal,96.7%
